WNV protease inh: inhibitors of WNV NS2B-NS3 protease, primary screen, biochemical, fluorogenic substrate. fluorogenic substrate Ex360/Em465; stronger effect = lower value. z-score (no concentration beside the values). actives 0.18% (n = 65,000); in the data active = z-score below about -3
AP complement: alternative complement pathway inhibitors, primary screen, biochemical, ELISA, human serum, orthogonally pooled compounds. AID 1235, 2008. LPS-coated ELISA, C3 deposition; tested in compound mixtures. inhibition, % at 5 µM. actives 0.08% (n = 62,000);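 active = inhibition above 30% in each of the two pooled mixtures holding the compound, so the lower value exceeds 30%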;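 note: 0% = serum in Mg-EGTA without compound and 100% = EDTA serum blank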
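Medium: diluted human serum in Mg2+-EGTA GVB++. Assay system: human serum complement alternative pathway, C3 deposition onto LPS. Also added: Plate-bound LPS. Technique: Anti-C3 ELISA, OD 450 nm. Measure: percent inhibition. Incubation: 1 h at 37 °C. Dosing: 5 µM each compound, pools of ten, 50 µM per pool.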
D1 mod: D1 CRE-luciferase signal change, two-sided – cell-based, HEK293 D1, dopamine EC30, D1 allosteric modulator project, primary screen; D(1A) dopamine receptor (Homo sapiens), P21728; dopamine EC30 potentiation; actives deviate in either direction; B-score at 10 µM; actives 5.9% (n = 58,000);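 active = luminescence count or its row- and column-corrected plate score outside the 99.7% band of the plate's sample wells, on either side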
Target sequence (P21728 whole entry, looked up): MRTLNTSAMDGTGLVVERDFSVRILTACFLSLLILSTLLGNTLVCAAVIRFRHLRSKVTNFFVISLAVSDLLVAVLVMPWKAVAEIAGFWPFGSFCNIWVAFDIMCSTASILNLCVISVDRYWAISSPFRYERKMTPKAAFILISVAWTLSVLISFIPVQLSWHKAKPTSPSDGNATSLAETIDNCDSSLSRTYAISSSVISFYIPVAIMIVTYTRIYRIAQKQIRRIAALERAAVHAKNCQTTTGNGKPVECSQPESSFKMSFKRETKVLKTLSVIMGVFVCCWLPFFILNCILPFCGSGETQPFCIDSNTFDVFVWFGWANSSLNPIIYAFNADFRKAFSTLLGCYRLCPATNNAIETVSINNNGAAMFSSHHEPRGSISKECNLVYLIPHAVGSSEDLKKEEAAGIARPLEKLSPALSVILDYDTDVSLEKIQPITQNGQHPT
hDAT+cocaine: changed hDAT dopamine uptake under cocaine IC80, either direction, primary screen, cocaine antagonist project, cell-based, LLC-PK1 hDAT, [14C]-dopamine uptake, MLSMR. LLC-PK1 hDAT cells, [14C]-dopamine uptake with cocaine IC80; actives deviate in either direction. actives 1.3% (n = 110,000). Sodium-dependent dopamine transporter (Homo sapiens), Q01959. B-score at 10 µM;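 active = Z score or B-score, a plate-position-corrected score, falls beyond the plate's 99.7% confidence bounds, in either direction; inactive = both scores lie inside the 99.7% bounds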;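 note: scored against the spread of the other compound wells on the same plate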
Numbers without * were called inactive; . = not tested or not shown; ! = not confirmed by another sample. The entries come from a sample that favours hits as a whole.

SMILES	WNV protease inh	AP complement	D1 mod	hDAT+cocaine
CCC(CO)Nc1ncnc2c1cnn2-c1ccc(Cl)cc1 (stereo unspecified)	-1.2	12	-5.7*	0.77
COc1ccc(CCN2C(=O)C(O)=C(C(=O)c3ccco3)C2c2cccs2)cc1OC (stereo unspecified)	-1.2	3	-0.44	-3.3*
CN1/C(=C/C2CC(=O)N(c3ccc([N+](=O)[O-])cc3)C2=O)C(C)(C)c2ccccc21 (stereo unspecified)	.	.	.	2.9*
Cn1c(=O)c2c(nc(Br)n2C)n(C)c1=O	-0.37	5	-1.6*	-0.077
CC(C)c1ccc(OCC(O)CN2CCN(c3ccccc3)CC2)cc1 (stereo unspecified)	-0.53	18	-4.5*	0.065
C/C(=N\NC(=O)c1cccc(F)c1)c1ccc(Br)s1	.	.	.	-0.95
CN1CCN2c3ccccc3Cc3ccccc3C2C1 (stereo unspecified)	0.06	-2	-7*	1.4
Cc1cccn2c(=O)c3cc(C(=O)N4c5ccccc5CC4C)n(C)c3nc12 (stereo unspecified)	-0.98	10	-4.8*	.
COc1ccc(NC(=O)N(CCO)Cc2cc3c(C)cc(C)cc3[nH]c2=O)cc1	0.19	8	1.2	2.9*
C=C1C(=O)[C@@]23[C@H](O)C[C@@H]4C(C)(C)CC[C@H](O)[C@]4(C)[C@@H]2C[C@H](O)[C@@H]1[C@H]3O	.	.	.	-4.8*
O=C(O)C(Cc1ccccc1)N1C(=O)/C(=C/c2cccc3ccccc23)SC1=S (stereo unspecified)	.	.	.	-2.7*
CCn1nc(NC(=O)c2ccncc2)c2cc3ccc(C)cc3nc21	0.37	-8	2.7	0.48
c1ccc(-c2noc(-c3ccc4ccccc4c3)n2)cc1	0.78	8	-7*	0.12
CCC(CO)N=CC1=C(O)C(C(=O)c2ccccc2)CCC1=O (stereo unspecified)	-0.67	6	-0.81	-0.11
COc1ccc(Cn2c(C)nc3c(c2=O)c2nc4ccccc4nc2n3Cc2ccco2)cc1	-1.1	11	7.6*	.
O=C(Cc1cccs1)N1CCC(c2nc3c(nnn3Cc3ccccc3)c(=O)[nH]2)CC1	-1.1	25	0.16	1.9
CN(C)S(=O)(=O)c1cccc(CSc2cccc[n+]2[O-])c1	-0.53	-12	-0.63	-1.2
CC(c1ccco1)N(C(=O)COc1ccc(Cl)cc1Cl)c1ccccn1 (stereo unspecified)	-0.31	-6	-7.3*	-0.44
CCC1Cc2c(nc3c4c(nc(N5CCOCC5)c(C#N)c24)NC(C)=N3)O1 (stereo unspecified)	-1.4	5	4.2*	.
COc1ccc(-c2cc(C(F)(F)F)n3nc(N)nc3n2)cc1	.	.	.	-0.014
N#Cc1c(-c2ccccc2)nc(SCc2nc(N)nc(N3CCCCC3)n2)[nH]c1=O	-0.25	7	-3.2*	2
COc1cccc(Nc2nc(-c3sc(N)nc3C)cs2)c1	0.34	4	-0.18	2.2*
O=C(CCCCn1c(=O)c2ccccc2n(Cc2ccc(F)cc2Cl)c1=O)NCc1ccco1	-0.75	8	14*	0.067
CC(=O)NCC1=C(NC(C)=O)C2CC1C(C)(C)C2C (stereo unspecified)	0.92	12	-0.0073	.
CC(C)c1ccc2oc(-c3ccc(N)cc3)nc2c1	0.82	9	-6*	0.57
SMILES	WNV protease inh	AP complement	D1 mod	hDAT+cocaine
O=C(Nc1ccc2nsnc2c1)c1ccc2c(c1)OCO2	0.02	-6	-4*	0.01
Cc1c(C(=O)NCc2cccnc2)sc2nc(-c3ccc(F)cc3)cn12	1.4	1	-5.8*	1
O=C(CCc1ccccc1)NC(NC(=S)Nc1ccc(Cl)cc1)C(Cl)(Cl)Cl (stereo unspecified)	.	.	.	-0.62
COC(=O)C1=C(C)NC(C)=C(C(=O)OC)C1c1cn(-c2ccccc2)nc1-c1ccco1	-0.43	-13	0.68	-0.1
COc1cccc(CN2C[C@]34C=C[C@@H](C[C@@H]3S2(=O)=O)O4)c1	.	.	.	-0.72
CCc1nnc(NC(=O)c2cc3c(s2)CCCCC3)s1	-0.99	-3	-2.4*	-0.17
CC1CN(c2ccccc2)C(=O)CS1 (stereo unspecified)	-0.74	11	0.29	-0.21
Cc1ccc(-c2nc(-c3ccccn3)no2)cc1	-0.2	6	-7.6*	2.2
CC(=O)Nc1sc2c(c1CN1CCN(c3ccccn3)CC1)CCCC2	0.61	-2	-3.3*	0.55
CCSc1nc2sc3c(c2c(=O)n1C1CCCCC1)CCN(C)C3	0.76	.	.	.
Oc1ccc(C(=S)N2CCCCC2)cc1Cl	0.6	-5	0.6	-0.11
COc1ccccc1-n1c(C)nnc1SCC(=O)Nc1cc(C)cc(C)c1	-9.1*	11	1.1	0.35
CCOc1cc(-c2nc3ccccn3c2NCC2CCCO2)ccc1O (stereo unspecified)	0.36	-10	-4.1*	1.1
Cc1ccccc1C(=O)N1CCN(c2ncnc3c2cnn3-c2ccccc2)CC1	.	.	.	-5.3*
COc1ccc(N2CCCn3c2nc2c3c(=O)n(CCc3ccccc3)c(=O)n2C)cc1	-0.59	3	-2.8*	-1.3
Cc1ccc(C(=O)Nc2ccc(Cl)cn2)cc1	0.82	-1	-4.1*	0.074
CC(=O)NS(=O)(=O)c1ccc(NC(=O)c2ccc(Br)o2)cc1	.	.	.	-8.4*
COc1cccc(SCc2noc(C(=O)NCCC(C)C)c2C(=O)NCCC(C)C)c1	.	.	.	0.39
Cn1c(C(=O)NC2CCCC2)cc2c(=O)n(C)c3ccccc3c21	0.62	12	-0.57	-0.58
CCc1cc(=O)oc2cc(OC(C)C(=O)O)c(Cl)cc12 (stereo unspecified)	1.9	-6	-4.2*	-0.48
FC(F)(F)c1cc(-c2ccc(Cl)cc2)nc(NCc2cccnc2)n1	.	.	.	-0.065
CCOCCCNC(=O)C1CCN(C(=O)N(C)C)CC1	0.62	-5	-0.85	0.059
O=C1OCCC1N1C(=O)c2ccccc2S1(=O)=O (stereo unspecified)	-0.18	6	-4.3*	-0.47
CCOC(=O)C1CCCn2c1nc1sc3c(c1c2=O)CCCC3 (stereo unspecified)	0.13	-14	0.45	-0.89
COc1ccc(OCc2cccc(C(=O)Nn3cc([N+](=O)[O-])cn3)c2)cc1	.	.	.	-0.45
SMILES	WNV protease inh	AP complement	D1 mod	hDAT+cocaine
COC(=O)CCn1nnc(-c2ccc(C(C)C)cc2)n1	0.08	10	-2.5*	0.0037
O=C(Cn1ncc2c(=O)oc3ccccc3c21)Nc1nc2ccccc2s1	0.21	3	0.012	-1.1
COC(=O)c1cc(=O)n2c(-c3ccccc3)csc2n1	1.7	-15	0.018	0.38
COc1ccc(-c2noc(CCC(=O)NCCN3CCN(c4ccccc4F)CC3)n2)cc1	-0.49	3	-2.8*	1.4
O=c1c2ccccc2nnn1CSc1nnc2sc3ccccc3n12	0.73	1	-7.8*	.
CCN1CCN(c2ncnc3c2cnn3-c2ccccc2)CC1	0.99	27	-0.82	-0.11
COc1ccc(N(CC(=O)Nc2ccc3c(c2)OCCO3)S(=O)(=O)c2c(C)noc2C)cc1	0.06	8	.	.
CC(=O)NC1CCN(C(=O)N2CCCC2)CC1	-0.91	37*	-1.9	0.92
Cc1onc(-c2ccccc2Cl)c1C(=O)N1CCN(c2cccc(Cl)c2)CC1	0.52	21	.	-1.1
CNC(=O)CC(C(=O)O)c1ccc(OCC(C)C)cc1 (stereo unspecified)	0.1	-2	-0.036	.
